Source: BindingDB's records for doi:10.1016/j.ejmech.2010.04.038 (B.V. Patel Pharmaceutical Education and Research …, 2010)

Each compound was assayed against Transcription factor Jun (Homo sapiens, UniProt P05412) (assay: Inhibition of AP1 expressed in HEK293 cells assessed as inhibition of PMA-induced transcriptional activation treated 24 hrs before PMA challenge by luciferase reporter gene assay).
Outline: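 Six-point dose response […] and rising in ½-log steps, screened as in the primary reporter assay. IC50 calculated from the dose-response data.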

Sequence of Transcription factor Jun (P05412 whole entry): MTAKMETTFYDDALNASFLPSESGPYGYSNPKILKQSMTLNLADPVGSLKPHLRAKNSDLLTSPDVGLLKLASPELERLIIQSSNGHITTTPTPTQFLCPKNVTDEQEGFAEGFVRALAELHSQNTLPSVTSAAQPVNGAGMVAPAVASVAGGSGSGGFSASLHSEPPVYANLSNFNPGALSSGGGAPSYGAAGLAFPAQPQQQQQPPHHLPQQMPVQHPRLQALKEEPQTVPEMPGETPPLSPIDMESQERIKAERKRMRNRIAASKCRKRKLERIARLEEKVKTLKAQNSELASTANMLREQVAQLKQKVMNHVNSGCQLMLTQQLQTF

| SMILES | IC50 [µM] |
| --- | --- |
| COc1ccc(-n2c(-c3sc(Nc4ccc(Cl)cc4)nc3-c3ccccc3)nc3ccccc3c2=O)cc1 [2-[2-(4-Chloro-phenylamino)-4-phenyl-thiazol-5-yl]-3-(4-methoxy-phenyl)-3H quinazolin-4-one] | 14 |
| CNc1nc(-c2ccccc2)c(-c2nc3ccccc3c(=O)n2-c2ccc(Cl)cc2)s1 [3-(4-Chloro-phenyl)-2-(2-methylamino-4-phenyl-thiazol-5-yl)-3H-quinazolin-4-one] | > 500 |
| CNc1nc(C)c(-c2nc3ccccc3c(=O)n2-c2ccc(Cl)cc2)s1 [3-(4-Chloro-phenyl)-2-(4-methyl-2-methylamino-thiazol-5-yl)-3H-quinazolin-4-one] | 3 |
| O=c1c2ccccc2nc(-c2sc(Nc3ccc(Cl)cc3)nc2-c2ccccc2)n1-c1ccc(Cl)cc1 [3-(4-Chloro-phenyl)-2-[2-(4-chloro-phenylamino)-4-phenyl-thiazol-5-yl]-3H-quinazolin-4-one] | 4.3 |
| CCOC(=O)Nc1nc(-c2ccccc2)c(-c2nc3ccccc3c(=O)n2-c2ccccc2)s1 [[5-(4-Oxo-3-phenyl-3,4-dihydro-quinazolin-2-yl)-4-phenylthiazol-2-yl]-carbamic acid ethyl ester] | 5.7 |
| CCOC(=O)Nc1nc(C)c(-c2nc3ccccc3c(=O)n2-c2ccc(Cl)cc2)s1 [{5-[3-(4-Chloro-phenyl)-4-oxo-3,4-dihydro-quinazolin-2-yl]-4-methyl-thiazol-2-yl}-carbamic acid ethyl ester] | 10 |
